From ChEMBL document CHEMBL1926574, “Synthesis and biological evaluation of a new series of 1,2,4-triazolo[1,5-a]-1,3,5-triazines as human A(2A) adenosine receptor antagonists with improved water solubility” (J Med Chem, 2011)

Legend:
[1] = organism: Homo sapiens; assay: Selectivity ratio of Ki for human adenosine A1 receptor to Ki for human adenosine A2A receptor
[2] = target: T1, Adenosine receptor A3 (Homo sapiens) (UniProt P0DMS8); assay: Displacement of [I125]I-AB-MECA from human adenosine A3 receptor expressed in CHO cells at 10 uM by scintillation counting; format: cell-based
T1 sequence (whole entry): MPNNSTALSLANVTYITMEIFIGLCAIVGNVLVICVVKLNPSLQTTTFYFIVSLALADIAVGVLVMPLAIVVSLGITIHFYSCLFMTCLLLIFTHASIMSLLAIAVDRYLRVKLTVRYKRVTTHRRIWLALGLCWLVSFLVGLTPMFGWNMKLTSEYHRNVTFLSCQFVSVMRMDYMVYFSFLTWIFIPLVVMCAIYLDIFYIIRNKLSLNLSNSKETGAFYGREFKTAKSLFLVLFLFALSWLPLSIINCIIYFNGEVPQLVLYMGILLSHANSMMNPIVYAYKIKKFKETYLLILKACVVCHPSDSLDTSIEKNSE

[3] = target: T2, Adenosine receptor A2b (Homo sapiens, UniProt P29275); assay: Antagonist activity at human recombinant adenosine A2B receptor expressed in CHO cells assessed as inhibition of NECA-stimulated adenylyl cyclase activity; format: functional, cell-based
T2 sequence (P29275 whole entry): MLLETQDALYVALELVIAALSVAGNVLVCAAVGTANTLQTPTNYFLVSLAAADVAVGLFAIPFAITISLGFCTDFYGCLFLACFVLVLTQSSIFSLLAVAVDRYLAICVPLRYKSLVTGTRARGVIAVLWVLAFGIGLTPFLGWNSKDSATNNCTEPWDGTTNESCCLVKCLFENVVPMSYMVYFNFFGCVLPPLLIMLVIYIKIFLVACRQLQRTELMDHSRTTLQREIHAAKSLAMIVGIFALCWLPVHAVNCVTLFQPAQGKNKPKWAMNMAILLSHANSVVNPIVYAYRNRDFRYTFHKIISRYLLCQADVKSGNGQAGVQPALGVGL
Outline: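 Membranes from CHO cells stably expressing the hA2B receptor were incubated 20 min with about 150,000 cpm [α-32P]ATP, without EGTA and NaCl. The read-out was antagonist concentration-dependent inhibition of NECA-stimulated adenylyl cyclase. IC50 was calculated with the Hill equation.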

[4] = target: T3, Adenosine receptor A1 (Homo sapiens, UniProt P30542); assay: Displacement of [3H]DPCPX from human adenosine A1 receptor expressed in HEK293 cells by scintillation counting; format: cell-based
T3 sequence (P30542 whole entry): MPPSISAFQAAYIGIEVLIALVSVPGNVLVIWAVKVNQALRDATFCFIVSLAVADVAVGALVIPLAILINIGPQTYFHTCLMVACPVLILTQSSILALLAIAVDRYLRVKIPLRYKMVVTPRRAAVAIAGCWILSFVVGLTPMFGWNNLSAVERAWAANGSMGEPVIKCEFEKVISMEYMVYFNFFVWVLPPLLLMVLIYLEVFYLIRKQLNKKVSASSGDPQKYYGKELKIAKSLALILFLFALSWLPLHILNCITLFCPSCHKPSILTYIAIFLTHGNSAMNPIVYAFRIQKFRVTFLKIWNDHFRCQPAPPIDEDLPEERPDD

[5] = target: Adenosine receptor A2a (Homo sapiens, UniProt P29274); assay: Displacement of [3H]ZM241385 from human adenosine A2A receptor expressed in HEK293 cells by scintillation counting; format: cell-based
[6] = target: T4, Adenosine receptor A1 (Homo sapiens) (UniProt P30542); assay: Displacement of [3H]DPCPX from human adenosine A1 receptor expressed in HEK293 cells at 10 uM by scintillation counting; format: cell-based
T4 sequence (whole entry): T3 sequence (P30542 whole entry)

[7] = organism: Homo sapiens; assay: Selectivity ratio of Ki for human adenosine A3 receptor to Ki for human adenosine A2A receptor

Adenosine receptor A2a, sequence (P29274 whole entry): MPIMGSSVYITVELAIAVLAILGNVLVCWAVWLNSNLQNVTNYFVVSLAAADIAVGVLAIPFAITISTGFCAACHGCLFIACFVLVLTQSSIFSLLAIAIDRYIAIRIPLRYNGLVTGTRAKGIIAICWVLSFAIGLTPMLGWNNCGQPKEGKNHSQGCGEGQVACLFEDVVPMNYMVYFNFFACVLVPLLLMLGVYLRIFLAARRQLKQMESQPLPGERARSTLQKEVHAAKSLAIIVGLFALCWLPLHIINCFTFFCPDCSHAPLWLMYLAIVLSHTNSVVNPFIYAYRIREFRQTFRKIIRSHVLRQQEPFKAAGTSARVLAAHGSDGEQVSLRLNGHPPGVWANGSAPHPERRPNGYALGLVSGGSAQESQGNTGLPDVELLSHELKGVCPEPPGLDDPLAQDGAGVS

Compound | Ratio Ki [1] | Activity [2] | IC50 [3] | Ki [4] | Ki [5] | Activity [6] | Ratio Ki [7]
Nc1nc(N2CCN(Cc3ccccc3)CC2)nc2nc(-c3ccco3)nn12 | 47.5 | 71.9% | > 30000 nM | 978 nM | 20.6 nM | – | –
NCCCNc1nc(N)n2nc(-c3ccco3)nc2n1 | – | 40.5% | > 30000 nM | – | 270 nM | 44.3% | –
NCCNc1nc(N)n2nc(-c3ccco3)nc2n1 | – | 30.8% | > 100000 nM | – | 567 nM | 35.8% | –
CC(C)(C)OC(=O)NCCCCCNc1nc(N)n2nc(-c3ccco3)nc2n1 | 21.5 | 68.6% | > 10000 nM | 963 nM | 44.7 nM | – | –
Nc1nc(N2CCN(C(=O)c3cccc4ccccc34)CC2)nc2nc(-c3ccco3)nn12 | – | 31.1% | > 100000 nM | – | 7680 nM | 4.9% | –
Nc1nc(N2CCNCC2)nc2nc(-c3ccco3)nn12 | – | 29.9% | > 30000 nM | – | 153 nM | 28.6% | –
O=C(Nc1nc(O)nc2nc(-c3ccco3)nn12)c1ccccc1 | – | 75.9% | > 100000 nM | – | 1750 nM | 34.4% | –
CC(C)(C)OC(=O)NCCOCCOCCNc1nc(N)n2nc(-c3ccco3)nc2n1 | 89 | 74% | > 10000 nM | 1580 nM | 17.8 nM | – | –
Nc1nc(N2CCN(Cc3ccc(F)cc3)CC2)nc2nc(-c3ccco3)nn12 | 12.5 | 71.3% | > 10000 nM | 655 nM | 52.3 nM | – | –
Nc1nc(N2CCN(C(=O)Cc3ccccc3)CC2)nc2nc(-c3ccco3)nn12 | 37 | 64.5% | > 100000 nM | 3510 nM | 94.8 nM | – | –
Nc1nc(O)nc2nc(-c3ccco3)nn12 | 15.5 | 43.9% | > 10000 nM | 3110 nM | 201 nM | – | 50
Nc1nc(N2CCN(Cc3ccc(Cl)cc3)CC2)nc2nc(-c3ccco3)nn12 | 2.1 | 66.8% | > 30000 nM | 220 nM | 102 nM | – | –
Nc1nc(N2CCCC2)nc2nc(-c3ccco3)nn12 | 33 | 75% | > 30000 nM | 1940 nM | 59.1 nM | – | –
Nc1nc(N2CCN(C(=O)c3ccc([N+](=O)[O-])cc3)CC2)nc2nc(-c3ccco3)nn12 | – | 50.9% | > 100000 nM | – | 212 nM | 35.5% | 40
COC(=O)CCC(=O)N1CCN(c2nc(N)n3nc(-c4ccco4)nc3n2)CC1 | – | 37.2% | > 100000 nM | – | 66.2 nM | 19.4% | –
NCCCCCNc1nc(N)n2nc(-c3ccco3)nc2n1 | 33 | 49.9% | > 10000 nM | 2950 nM | 90.1 nM | – | –

Compound | Ratio Ki [1] | Activity [2] | IC50 [3] | Ki [4] | Ki [5] | Activity [6] | Ratio Ki [7]
Nc1nc(N)n2nc(-c3ccco3)nc2n1 | 9 | 36.4% | 11100 nM | 1410 nM | 160 nM | – | –
Nc1nc(N2CCN(C(=O)c3ccccc3)CC2)nc2nc(-c3ccco3)nn12 | – | 22.6% | > 100000 nM | – | 348 nM | 27.7% | –
NCCNc1nc(NCCN)n2nc(-c3ccco3)nc2n1 | 0.3 | 17.7% | > 100000 nM | – | 38200 nM | 10.7% | –
Nc1nc(NC(=O)c2ccccc2)n2nc(-c3ccco3)nc2n1 | 40 | 67.2% | 7060 nM | 1800 nM | 44.1 nM | – | –
CC(C)(C)CC(=O)N1CCN(c2nc(N)n3nc(-c4ccco4)nc3n2)CC1 | 900 | 41.9% | > 100000 nM | – | 11.1 nM | 53.1% | > 900
Nc1nc(N2CCN(C(=O)C(c3ccccc3)c3ccccc3)CC2)nc2nc(-c3ccco3)nn12 | 80 | 40.6% | > 100000 nM | 7470 nM | 92.9 nM | – | –
CCCCC(=O)N1CCN(c2nc(N)n3nc(-c4ccco4)nc3n2)CC1 | – | 56.2% | > 100000 nM | – | 124 nM | 10.8% | –
Nc1nc(N2CCN(Cc3ccc(Br)cc3)CC2)nc2nc(-c3ccco3)nn12 | 3.2 | 49.8% | > 10000 nM | 86.7 nM | 27.3 nM | – | 300
CC(C)(C)OC(=O)N1CCN(c2nc(N)n3nc(-c4ccco4)nc3n2)CC1 | 257 | 56.6% | > 10000 nM | 5400 nM | 21 nM | – | 400
CC(C)(C)C(=O)N1CCN(c2nc(N)n3nc(-c4ccco4)nc3n2)CC1 | – | 32.3% | > 100000 nM | – | 58.4 nM | 38.7% | –
CC(C)(C)OC(=O)NCCCNc1nc(N)n2nc(-c3ccco3)nc2n1 | 9 | 77.3% | 20600 nM | 344 nM | 38.6 nM | – | –
Nc1nc(N2CCN(Cc3cccc(Cl)c3)CC2)nc2nc(-c3ccco3)nn12 | 29 | 52.7% | > 30000 nM | 1510 nM | 51.8 nM | – | 200
Nc1nc(N2CCN(C(=O)C(Cl)Cl)CC2)nc2nc(-c3ccco3)nn12 | – | 33.6% | > 100000 nM | – | 282 nM | 34.6% | –
CC(C)(C)OC(=O)NCC1CCC(CNc2nc(N)n3nc(-c4ccco4)nc3n2)CC1 (centres undefined) | 56 | 75.5% | 7140 nM | 3890 nM | 69.7 nM | – | –
O=C(Nc1nc(Oc2ccccc2)nc2nc(-c3ccco3)nn12)c1ccccc1 | – | 32.3% | > 10000 nM | – | 1000 nM | 26.2% | –
